# Where a name gives a salt, the structure may show the parent alone.
# System: HIV-1^WT
# Experiment: Anti-HIV-1 MTT assay
# Format: cell-based
# Details: read-out: Anti-HIV-1 IC50 against HIV-1^WT, MT-4 cells, mean ± 1 S.D.
row,Structure (SMILES),IC50
1,"Nc1nc(NC2CC2)c2ncn([C@H]3C=C[C@@H](CO)C3)c2n1 [ABC, abacavir, reference compound]",0.263 ± 0.0076 µM
2,"CC(C)OC(=O)OCOP(=O)(CO[C@H](C)Cn1cnc2c(N)ncnc21)OCOC(=O)OC(C)C [TDF, tenofovir disoproxil fumarate, reference compound]",0.204 ± 0.127 µM
3,"Cc1cn([C@H]2C[C@H](N=[N+]=[N-])[C@@H](CO)O2)c(=O)[nH]c1=O [AZT, zidovudine, reference compound]",0.0374 ± 0.0075 µM
4,"Cc1cn(C2CC(O)C(C#N)(CO)O2)c(=O)[nH]c1=O (stereo not shown) [CdT, 4′-cyano-2′-deoxythymidine]",0.0091 ± 0.0073 µM

# System: HIV-1^K65R
# Experiment: Anti-HIV-1 MTT assay in MT-4 cells
# Format: cell-based
# Details: not given
row,Structure (SMILES),Fold change of IC50 against HIV-1^K65R compared with HIV-1^WT (in parentheses)
1,"Cc1cn(C2CC(O)C(C#N)(CO)O2)c(=O)[nH]c1=O (stereo not shown) [CdT, 4′-cyano-2′-deoxythymidine]",0.2 fold

# System: HIV-1^67-75
# Experiment: Anti-HIV-1 MTT assay in MT-4 cells
# Format: cell-based
# Details: Human immunodeficiency virus 1, MT4, read-out: IC50 against HIV-1^67-75
row,Structure (SMILES),IC50
1,"Nc1nc(NC2CC2)c2ncn([C@H]3C=C[C@@H](CO)C3)c2n1 [ABC, abacavir, reference compound]",> 1 µM

# Same assay, conditions: MT-4 cells, MTT assay
row,Structure (SMILES),Fold change of IC50 against HIV-1^67-75 compared with HIV-1^WT (in parentheses)
1,"Cc1cn(C2CC(O)C(C#N)(CO)O2)c(=O)[nH]c1=O (stereo not shown) [CdT, 4′-cyano-2′-deoxythymidine]",0.9 fold

# System: HIV-1^M184V
# Experiment: Anti-HIV-1 MTT assay in MT-4 cells
# Format: cell-based
# Details: not given
row,Structure (SMILES),Fold change of IC50 against HIV-1^M184V compared with HIV-1^WT (in parentheses)
1,"Cc1cn(C2CC(O)C(C#N)(CO)O2)c(=O)[nH]c1=O (stereo not shown) [CdT, 4′-cyano-2′-deoxythymidine]",1.3 fold

# Same assay, conditions: read-out: Anti-HIV-1 IC50 against HIV-1^M184V
row,Structure (SMILES),IC50
1,"Cc1cn(C2CC(O)C(C#N)(CO)O2)c(=O)[nH]c1=O (stereo not shown) [CdT, 4′-cyano-2′-deoxythymidine]",0.0117 ± 0.0024 µM

# System: HIV-1^T215F
# Experiment: Anti-HIV-1 MTT assay in MT-4 cells
# Format: cell-based
# Details: not given
row,Structure (SMILES),Fold change of IC50 against HIV-1^T215F compared with HIV-1^WT (in parentheses)
1,"Cc1cn(C2CC(O)C(C#N)(CO)O2)c(=O)[nH]c1=O (stereo not shown) [CdT, 4′-cyano-2′-deoxythymidine]",0.3 fold

# Same assay, conditions: read-out: Anti-HIV-1 IC50 against HIV-1^T215F
row,Structure (SMILES),IC50
1,"Cc1cn(C2CC(O)C(C#N)(CO)O2)c(=O)[nH]c1=O (stereo not shown) [CdT, 4′-cyano-2′-deoxythymidine]",0.003 µM

# System: not listed separately
# Experiment: in vitro
# Format: cell-based, human
# Details: human
row,Structure (SMILES),CC50
1,"C#C[C@]1(CO)O[C@@H](n2cnc3c(=O)[nH]c(N)nc32)C[C@@H]1O [EdG, 4′-ethynyl-2′-deoxyguanosine]",7 µM
2,"Nc1nc(F)nc2c1ncn2[C@H]1C[C@H](O)[C@](CO)(CF)O1 [FMFdA, 4′-fluoromethyl-2-fluoro-2′-deoxyadenosine]",6.6 ± 0.5 µM
3,"C[C@]1(CO)O[C@@H](n2cnc3c(N)nc(N)nc32)C[C@@H]1O [MAdA, 4′-methyl-2-amino-2′-deoxyadenosine]",4 ± 0.3 µM
4,"C[C@]1(CO)O[C@@H](n2cnc3c(O)nc(N)nc32)C[C@@H]1O [MdG, 4′-methyl-2′-deoxyguanosine]",4.6 ± 0.6 µM
5,"N#C[C@]1(CO)O[C@@H](n2cnc3c(N)nc(N)nc32)C[C@@H]1O [CAdA, 4′-cyano-2-amino-2′-deoxyadenosine]",3.5 ± 1.2 µM
6,"Nc1nc(NC2CC2)c2ncn([C@H]3C=C[C@@H](CO)C3)c2n1 [ABC, abacavir, reference compound]",> 100 µM
7,"C#C[C@]1(CO)O[C@@H](n2cnc3c(N)nc(F)nc32)C[C@@H]1O [EFdA, 4′-ethynyl-2-fluoro-2′-deoxyadenosine]",19.2 ± 6 µM
8,"CC(C)OC(=O)OCOP(=O)(CO[C@H](C)Cn1cnc2c(N)ncnc21)OCOC(=O)OC(C)C [TDF, tenofovir disoproxil fumarate, reference compound]",39.4 ± 7.3 µM
9,"CNc1nc(N)nc2c1ncn2[C@H]1C[C@H](O)[C@](CO)(CF)O1 [FMAMdA, 4′-fluoromethyl-2-amino-N6-methyl-2′-deoxyadenosine]",> 100 µM
10,"CC[C@]1(CO)O[C@@H](n2cnc3c(O)nc(N)nc32)C[C@@H]1O [EtdG, 4′-ethyl-2′-deoxyguanosine]",47 ± 3.2 µM
11,"CC[C@]1(CO)O[C@@H](n2cnc3c(N)nc(N)nc32)C[C@@H]1O [EtAdA, 4′-ethyl-2-amino-2′-deoxyadenosine]",35.9 ± 3.1 µM
12,"Cc1cn([C@H]2C[C@H](N=[N+]=[N-])[C@@H](CO)O2)c(=O)[nH]c1=O [AZT, zidovudine, reference compound]",> 100 µM
13,"Nc1ccn([C@H]2C[C@H](O)[C@](CO)(CF)O2)c(=O)n1 [FMdC, 4′-fluoromethyl-2′-deoxycytidine]",4 µM
14,"C=C[C@]1(CO)O[C@@H](n2cnc3c(N)nc(N)nc32)C[C@@H]1O [VAdA, 4′-vinyl-2-amino-2′-deoxyadenosine]",20.6 ± 3.2 µM
15,"Nc1nc(N)c2ncn([C@H]3C[C@H](O)[C@](CO)(CF)O3)c2n1 [FMAdA, 4′-fluoromethyl-2-amino-2′-deoxyadenosine]",22.2 ± 4.1 µM

# System: MT-4 cells
# Experiment: in vitro
# Format: cell-based, human
# Details: CC50 in MT-4 / IC50 against HIV-1^WT
row,Structure (SMILES),S.I. with (CC50/IC50^WT)
1,"C#C[C@]1(CO)O[C@@H](n2cnc3c(=O)[nH]c(N)nc32)C[C@@H]1O [EdG, 4′-ethynyl-2′-deoxyguanosine]","4,350"
2,"Nc1nc(F)nc2c1ncn2[C@H]1C[C@H](O)[C@](CO)(CF)O1 [FMFdA, 4′-fluoromethyl-2-fluoro-2′-deoxyadenosine]",260
3,"C[C@]1(CO)O[C@@H](n2cnc3c(N)nc(N)nc32)C[C@@H]1O [MAdA, 4′-methyl-2-amino-2′-deoxyadenosine]",15
4,"C[C@]1(CO)O[C@@H](n2cnc3c(O)nc(N)nc32)C[C@@H]1O [MdG, 4′-methyl-2′-deoxyguanosine]",25
5,"N#C[C@]1(CO)O[C@@H](n2cnc3c(N)nc(N)nc32)C[C@@H]1O [CAdA, 4′-cyano-2-amino-2′-deoxyadenosine]","17,500"
6,"Nc1nc(NC2CC2)c2ncn([C@H]3C=C[C@@H](CO)C3)c2n1 [ABC, abacavir, reference compound]",>380
7,"C#C[C@]1(CO)O[C@@H](n2cnc3c(N)nc(F)nc32)C[C@@H]1O [EFdA, 4′-ethynyl-2-fluoro-2′-deoxyadenosine]","64,000"
8,"CC(C)OC(=O)OCOP(=O)(CO[C@H](C)Cn1cnc2c(N)ncnc21)OCOC(=O)OC(C)C [TDF, tenofovir disoproxil fumarate, reference compound]",190
9,"CNc1nc(N)nc2c1ncn2[C@H]1C[C@H](O)[C@](CO)(CF)O1 [FMAMdA, 4′-fluoromethyl-2-amino-N6-methyl-2′-deoxyadenosine]",>600
10,"CC[C@]1(CO)O[C@@H](n2cnc3c(O)nc(N)nc32)C[C@@H]1O [EtdG, 4′-ethyl-2′-deoxyguanosine]","8,390"
11,"CC[C@]1(CO)O[C@@H](n2cnc3c(N)nc(N)nc32)C[C@@H]1O [EtAdA, 4′-ethyl-2-amino-2′-deoxyadenosine]","4,030"
12,"Cc1cn([C@H]2C[C@H](N=[N+]=[N-])[C@@H](CO)O2)c(=O)[nH]c1=O [AZT, zidovudine, reference compound]","> 2,670"
13,"Nc1ccn([C@H]2C[C@H](O)[C@](CO)(CF)O2)c(=O)n1 [FMdC, 4′-fluoromethyl-2′-deoxycytidine]",120
14,"Cc1cn(C2CC(O)C(C#N)(CO)O2)c(=O)[nH]c1=O (stereo not shown) [CdT, 4′-cyano-2′-deoxythymidine]","> 1,100"
15,"C=C[C@]1(CO)O[C@@H](n2cnc3c(N)nc(N)nc32)C[C@@H]1O [VAdA, 4′-vinyl-2-amino-2′-deoxyadenosine]","4,790"
16,"Nc1nc(N)c2ncn([C@H]3C[C@H](O)[C@](CO)(CF)O3)c2n1 [FMAdA, 4′-fluoromethyl-2-amino-2′-deoxyadenosine]","7,400"

# Same assay, conditions: read-out: CC50 in MT-4; MT-4 cells, 7 days of culture
row,Structure (SMILES),CC50
1,"Cc1cn(C2CC(O)C(C#N)(CO)O2)c(=O)[nH]c1=O (stereo not shown) [CdT, 4′-cyano-2′-deoxythymidine]",> 10 µM

# System: HIV-1EFdA^R
# Experiment: p24 assay using MT-4 cells
# Format: cell-based
# Details: Human immunodeficiency virus 1, MT4, read-out: IC50 against HIV-1EFdA^R
# Procedure, shortened: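 MT-4 cells (RPMI 1640, 10% FCS, 37°C, 5% CO2) infected with a recombinant HIV-1NL4-3-based clone and cultured 5 days with test compound. Supernatant p24 was measured by chemiluminescent enzyme immunoassay, and signal (cps) was converted to ng/ml against a 2-fold serial-dilution p24 standard curve. Run in triplicate in two or three independent experiments; IC50 was calculated per experiment and averaged.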
row,Structure (SMILES),IC50
1,"C#C[C@]1(CO)O[C@@H](n2cnc3c(N)nc(F)nc32)C[C@@H]1O [EFdA, 4′-ethynyl-2-fluoro-2′-deoxyadenosine]",0.042 µM
2,"C=C[C@]1(CO)O[C@@H](n2cnc3c(N)nc(N)nc32)C[C@@H]1O [VAdA, 4′-vinyl-2-amino-2′-deoxyadenosine]",0.804 µM

# Same assay, conditions: p24 assay, MT-4 cells
row,Structure (SMILES),Fold change of IC50 against HIV-1EFdA^R compared with HIV-1^WT
1,"C#C[C@]1(CO)O[C@@H](n2cnc3c(N)nc(F)nc32)C[C@@H]1O [EFdA, 4′-ethynyl-2-fluoro-2′-deoxyadenosine]",52 fold
2,"C=C[C@]1(CO)O[C@@H](n2cnc3c(N)nc(N)nc32)C[C@@H]1O [VAdA, 4′-vinyl-2-amino-2′-deoxyadenosine]",190 fold

# Same assay, conditions: p24 assay, MT-4 cells, concentrations up to 1 μM
row,Structure (SMILES),Activity against HIV-1EFdA^R (in words)
1,"C#C[C@]1(CO)O[C@@H](n2cnc3c(=O)[nH]c(N)nc32)C[C@@H]1O [EdG, 4′-ethynyl-2′-deoxyguanosine]",favorable activity
2,"N#C[C@]1(CO)O[C@@H](n2cnc3c(N)nc(N)nc32)C[C@@H]1O [CAdA, 4′-cyano-2-amino-2′-deoxyadenosine]",favorable activity
3,"C#C[C@]1(CO)O[C@@H](n2cnc3c(N)nc(F)nc32)C[C@@H]1O [EFdA, 4′-ethynyl-2-fluoro-2′-deoxyadenosine]",favorable activity
4,"C#C[C@]1(CO)O[C@@H](n2ccc(N)nc2=O)C[C@@H]1O [EdC, 4′-ethynyl-2′-deoxycytidine]",favorable activity
5,"Cc1cn(C2CC(O)C(C#N)(CO)O2)c(=O)[nH]c1=O (stereo not shown) [CdT, 4′-cyano-2′-deoxythymidine]",favorable activity

# System: HIV-1^M184V
# Experiment: not given
# Details: ref Kawamoto et al., 2008; Maeda et al., 2014; cited from earlier work
row,Structure (SMILES),Fold decrease in activity against HIV-1^M184V (previous observation)
1,"C#C[C@]1(CO)O[C@@H](n2cnc3c(N)nc(F)nc32)C[C@@H]1O [EFdA, 4′-ethynyl-2-fluoro-2′-deoxyadenosine]",~ 6 fold

# System: not given
# Experiment: not given
# Details: ref Nakata et al., 2007; cited from earlier work
row,Structure (SMILES),Intracellular half-life
1,"C#C[C@]1(COP(=O)(O)OP(=O)(O)OP(=O)(O)O)O[C@@H](n2cnc3c(N)nc(F)nc32)C[C@@H]1O [EFdA-TP, EFdA-triphosphate]",≥ 17 h

# System: HIV-1 with I142V, T165R, and M184V in RT
# Experiment: not given
# Details: ref Kawamoto et al., 2008; cited from earlier work
row,Structure (SMILES),"Resistance, fold change compared with HIV-1^WT"
1,"C#C[C@]1(CO)O[C@@H](n2cnc3c(N)nc(F)nc32)C[C@@H]1O [EFdA, 4′-ethynyl-2-fluoro-2′-deoxyadenosine]",22 fold

# System: HBV
# Experiment: not given
# Details: ref Takamatsu et al., 2015; cited from earlier work
row,Structure (SMILES),Anti-HBV activity (in words)
1,"N#C[C@]1(CO)O[C@@H](n2cnc3c(N)nc(N)nc32)C[C@@H]1O [CAdA, 4′-cyano-2-amino-2′-deoxyadenosine]",sub nano molar
2,"C#C[C@]1(CO)O[C@@H](n2cnc3c(N)nc(F)nc32)C[C@@H]1O [EFdA, 4′-ethynyl-2-fluoro-2′-deoxyadenosine]",minor anti-HBV activity
3,"N#C[C@]1(CO)O[C@@H](n2cnc3c(=O)[nH]c(N)nc32)C[C@@H]1O [CdG, reference compound]",sub nano molar

# System: HIV-1
# Experiment: not given
# Details: ref Takamatsu et al., 2015; cited from earlier work
row,Structure (SMILES),Anti-HIV-1 activity (in words)
1,"N#C[C@]1(CO)O[C@@H](n2cnc3c(N)nc(N)nc32)C[C@@H]1O [CAdA, 4′-cyano-2-amino-2′-deoxyadenosine]",sub nano molar
2,"N#C[C@]1(CO)O[C@@H](n2cnc3c(=O)[nH]c(N)nc32)C[C@@H]1O [CdG, reference compound]",sub nano molar

# System: not given
# Experiment: not given
# Details: 10-mg single dose in humans; ref Grobler et al., CROI. Abstr. 98, 2016; cited from earlier work
row,Structure (SMILES),Time with concentrations exceeding projected efficacious concentrations
1,"C#C[C@]1(CO)O[C@@H](n2cnc3c(N)nc(F)nc32)C[C@@H]1O [EFdA, 4′-ethynyl-2-fluoro-2′-deoxyadenosine]",at least 7 days

# From paper PMC6261781 (Cell chemical biology, 2018)
